Assay results from ChEMBL document CHEMBL1123822, “Lysosomotropic agents. 7. Broad-spectrum antifungal activity of lysosomotropic detergents” (1987).
≈ marks a conversion by molar mass, not a printed value.

Legend:
Type in all cases: functional
[1] = system: Aspergillus fumigatus; assay: The compound was tested for antifungal activity against Aspergillus fumigatus MF4839 using agar dilution assay
In short: (§1)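 Standardized agar dilution in Kimmig agar with 5% glycerol. Lysosomotropic detergents solubilized in 10% Me₂SO. Twofold serial dilutions in sterile distilled water gave final agar concentrations of 128 to 0.06 μg/mL. Stated error ±1 dilution stage.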

[2] = system: Candida tropicalis; assay: The compound was tested for antifungal activity against Candida tropicalis MY1012 using agar dilution assay
In short: (§2)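 Standardized agar dilution on Kimmig agar with 5% glycerol. Detergents solubilized in 10% Me2SO; desoxycholate-stabilized amphotericin B diluted and titrated in sterile distilled water. Twofold dilutions in sterile distilled water gave final agar concentrations of 128 to 0.06 μg/mL. Error limit ±1 dilution stage.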

[3] = system: Saccharomyces cerevisiae; assay: The compound was tested for antifungal activity against Saccharomyces cerevisiae MY1027 using agar dilution assay; in short: as §2
[4] = system: Candida albicans; assay: The compound was tested for antifungal activity against Candida albicans MY1013 using agar dilution assay; in short: as §1
[5] = system: Candida albicans; assay: The compound was tested for antifungal activity against Candida albicans MY1058 using agar dilution assay; in short: as §1
[6] = system: Saccharomyces cerevisiae; assay: The compound was evaluated for mean zone diameter (inhibition) against yeast at the concentration of 125 ug/mL
In short: (§3)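 Filter-paper disk diffusion (6.2 mm disks) with drug in methanol at the stated level, 25 μL per disk. Disks were air-dried at room temperature, laid on seeded agar, rewet with 25 μL 10% aqueous Me₂SO and incubated overnight. Media were unbuffered, pH ca. 4.5–5.6. The panel was 21 yeasts and 21 filamentous fungi. Zones of 0 mm were excluded from means.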

[7] = system: Pichia kudriavzevii; assay: The compound was tested for antifungal activity against Candida krusei MY1020 using agar dilution assay; in short: as §1
[8] = system: Candida parapsilosis; assay: The compound was tested for antifungal activity against Candida parapsilosis MY1009 using agar dilution assay; settings: Lodderomyces parapsilosis; in short: as §1
[9] = system: Candida parapsilosis; assay: The compound was tested for antifungal activity against Candida parapsilosis MY1010 using agar dilution assay; settings: Lodderomyces parapsilosis; in short: as §1
[10] = system: Saccharomyces cerevisiae; assay: The compound was evaluated for mean zone diameter (inhibition) against yeast at the concentration of 250 ug/mL; in short: as §3
[11] = system: Aspergillus flavus; assay: The compound was tested for antifungal activity against Aspergillus flavus MF0383 using agar dilution assay; in short: as §1
[12] = system: Diutina rugosa; assay: The compound was tested for antifungal activity against Candida rugosa MY1022 using agar dilution assay; in short: as §1
[13] = system: Candida albicans; assay: The compound was tested for antifungal activity against Candida albicans MY1055 using agar dilution assay; in short: as §1
[14] = system: Candida albicans; assay: The compound was tested for antifungal activity against Candida albicans MY0992 using agar dilution assay; in short: as §1
[15] = system: Cryptococcus neoformans; assay: The compound was tested for antifungal activity against Cryptococcus neoformans MY1146 using agar dilution assay; in short: as §2
[16] = system: Fungi; assay: The compound was evaluated for mean zone diameter (inhibition) against yeast at the concentration of 1000 ug/mL
In short: (§4)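 Disk diffusion: drug in methanol spotted on 6.2 mm paper disks (25 μL/disk), dried at room temperature, laid on seeded agar, rewet with 25 μL 10% aqueous Me₂SO; zones read after overnight incubation. Unbuffered acidic media (pH ca. 4.5–5.6). Panel of 21 yeasts and 21 filamentous fungi; zones of 0 mm excluded from means.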

[17] = system: Cryptococcus neoformans; assay: The compound was tested for antifungal activity against Cryptococcus neoformans MY1051 using agar dilution assay; in short: as §2
[18] = system: Candida albicans; assay: The compound was tested for antifungal activity against Candida stellatoidea MY1017 using agar dilution assay; in short: as §2
[19] = system: Candida albicans; assay: The compound was tested for antifungal activity against Candida albicans My1029 using agar dilution assay; in short: as §1
[20] = system: Penicillium italicum; assay: The compound was tested for antifungal activity against Penicillium italicum MF2819 using agar dilution assay; in short: as §2
[21] = system: Kluyveromyces marxianus; assay: The compound was tested for antifungal activity against Candida pseudotropicalis MY1040 using agar dilution assay; in short: as §1
[22] = system: Nakaseomyces glabratus; assay: The compound was tested for antifungal activity against Torulopsis glabrata MY1059 using agar dilution assay; in short: as §2
[23] = system: Candida tropicalis; assay: The compound was tested for antifungal activity against Candida tropicalis MY1011 using agar dilution assay; in short: as §2
[24] = system: Meyerozyma guilliermondii; assay: The compound was tested for antifungal activity against Candida guilliermondii MY1019 using agar dilution assay; in short: as §1
[25] = system: Saccharomyces cerevisiae; assay: The compound was evaluated for mean zone diameter (inhibition) against yeast at the concentration of 500 ug/mL; in short: as §4

CC(=O)N1CCN(c2ccc(OCC3COC(Cn4ccnc4)(c4ccc(Cl)cc4Cl)O3)cc2)CC1 (stereo not given) [KETOCONAZOLE]
MIC [1]: 1 µg/mL (≈ 1.88 µM) | MIC [2]: > 128 µg/mL | MIC [3]: 0.5 µg/mL (≈ 0.941 µM) | MIC [4]: 0.5 µg/mL (≈ 0.941 µM) | MIC [5]: 0.5 µg/mL (≈ 0.941 µM) | Inhibition zone [6]: 20.6 mm | MIC [7]: 1 µg/mL (≈ 1.88 µM) | MIC [8]: 4 µg/mL (≈ 7.53 µM) | MIC [9]: 2 µg/mL (≈ 3.76 µM) | Inhibition zone [10]: 23.3 mm | MIC [11]: 1 µg/mL (≈ 1.88 µM) | MIC [12]: 0.5 µg/mL (≈ 0.941 µM) | MIC [13]: 0.5 µg/mL (≈ 0.941 µM) | MIC [14]: 1 µg/mL (≈ 1.88 µM) | MIC [15]: 0.5 µg/mL (≈ 0.941 µM) | Inhibition zone [16]: 27.2 mm | MIC [17]: 0.25 µg/mL (≈ 0.47 µM) | MIC [18]: 0.5 µg/mL (≈ 0.941 µM) | MIC [19]: 0.5 µg/mL (≈ 0.941 µM) | MIC [20]: 1 µg/mL (≈ 1.88 µM) | MIC [21]: 1 µg/mL (≈ 1.88 µM) | MIC [22]: 1 µg/mL (≈ 1.88 µM) | MIC [23]: 1 µg/mL (≈ 1.88 µM) | MIC [24]: 0.5 µg/mL (≈ 0.941 µM) | Inhibition zone [25]: 24.8 mm
